Data from ChEMBL document CHEMBL4680135, “Design, synthesis and biological evaluation of indole-2-carboxylic acid derivatives as IDO1/TDO dual inhibitors” (Eur J Med Chem, 2020).

Columns and labels:
[1] = molecular target: Indoleamine 2,3-dioxygenase 1 (Homo sapiens, UniProt P14902); assay: Inhibition of recombinant human IDO1 assessed as reduction in kynurenine formation using L-tryptophan as substrate incubated for 45 mins by microplate reader assay
[2] = molecular target: Tryptophan 2,3-dioxygenase (Homo sapiens, UniProt P48775); assay: Inhibition of recombinant human TDO assessed as reduction in kynurenine formation using L-tryptophan as substrate incubated for 45 mins by microplate reader assay
Method in brief: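 Purified recombinant human TDO (0.05 μM) in 100 mM potassium phosphate pH 6.5 with 40 mM neutralized ascorbate, 200 μg/mL catalase, 20 μM methylene blue, L-Trp substrate and compound; 37 °C, 45 min. Stopped with 30% TCA, 65 °C 15 min, then 2% p-dimethylaminobenzaldehyde in acetic acid; absorbance 490 nm; IC50 by curve fitting.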

Tryptophan 2,3-dioxygenase, sequence (P48775 whole entry): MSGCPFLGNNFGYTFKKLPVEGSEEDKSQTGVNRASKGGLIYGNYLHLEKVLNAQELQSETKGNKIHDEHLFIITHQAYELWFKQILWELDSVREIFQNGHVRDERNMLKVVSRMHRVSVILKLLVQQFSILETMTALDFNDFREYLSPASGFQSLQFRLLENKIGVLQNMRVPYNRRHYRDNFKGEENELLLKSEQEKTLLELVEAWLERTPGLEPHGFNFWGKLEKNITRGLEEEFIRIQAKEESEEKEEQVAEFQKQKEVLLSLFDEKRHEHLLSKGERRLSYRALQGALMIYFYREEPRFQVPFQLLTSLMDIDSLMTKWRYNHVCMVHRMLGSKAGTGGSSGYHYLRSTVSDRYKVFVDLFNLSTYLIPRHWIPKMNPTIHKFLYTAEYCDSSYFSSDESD
Indoleamine 2,3-dioxygenase 1, sequence (P14902 whole entry): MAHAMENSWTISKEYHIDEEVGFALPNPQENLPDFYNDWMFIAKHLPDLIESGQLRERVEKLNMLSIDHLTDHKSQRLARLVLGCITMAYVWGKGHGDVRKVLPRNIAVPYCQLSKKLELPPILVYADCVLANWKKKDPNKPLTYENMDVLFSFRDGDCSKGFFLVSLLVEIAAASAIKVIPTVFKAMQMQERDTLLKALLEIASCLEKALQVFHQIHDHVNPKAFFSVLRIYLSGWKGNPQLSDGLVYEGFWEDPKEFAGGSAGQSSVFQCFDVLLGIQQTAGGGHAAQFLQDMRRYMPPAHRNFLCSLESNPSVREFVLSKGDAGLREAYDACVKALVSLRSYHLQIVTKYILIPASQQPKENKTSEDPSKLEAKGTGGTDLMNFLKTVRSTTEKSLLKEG

| Structure (SMILES) | IC50 [1] | IC50 [2] |
| --- | --- | --- |
| CC(=O)Nc1cc(Nc2ccc(F)c(OCc3ccccc3)c2)c2cc(C(=O)O)[nH]c2c1 | 10 µM | 5.24 µM |
| CC(=O)Nc1cc(Nc2ccc(F)c(-c3ccsc3)c2)c2cc(C(=O)O)[nH]c2c1 | 3.89 µM | 2.53 µM |
| O=C(NO)c1cc2c(Nc3ccc(F)c(Cl)c3)ccc(F)c2[nH]1 | > 100 µM | – |
| NC(=O)c1cc2c(Nc3ccc(F)c(Cl)c3)ccc(F)c2[nH]1 | > 100 µM | – |
| CC(=O)Nc1cc(Nc2ccc(F)cc2)c2cc(C(=O)O)[nH]c2c1 | 5.28 µM | 7.69 µM |
| N#Cc1cc(Nc2ccc(F)c(Cl)c2)c2cc(C(=O)O)[nH]c2c1 | > 100 µM | > 100 µM |
| O=C(O)c1cc2c(Nc3ccc(F)c(Cl)c3)cc([N+](=O)[O-])cc2[nH]1 | > 100 µM | > 100 µM |
| O=C(O)c1cc2c(Nc3ccc(F)c(Cl)c3)ccc([N+](=O)[O-])c2[nH]1 | > 100 µM | – |
| O=C(O)c1cc2c(Nc3ccc(OC(F)(F)F)c(Cl)c3)ccc(F)c2[nH]1 | > 100 µM | – |
| O=C(O)c1cc2c(Nc3ccc(F)c(Cl)c3)cc(Cl)cc2[nH]1 | > 100 µM | – |
| O=C(Cc1ccc(F)c(Cl)c1)Nc1ccc(F)c2[nH]c(C(=O)O)cc12 | > 100 µM | – |
| N/C(=N\O)c1cc2c(Nc3ccc(F)c(Cl)c3)ccc(F)c2[nH]1 | > 100 µM | – |
| O=C(O)c1cc2c(Nc3ccc(F)c(Cl)c3)ccc(Cl)c2[nH]1 | > 100 µM | – |
| O=C(O)c1cc2c(Nc3ccc(C(F)(F)F)c(Cl)c3)ccc(F)c2[nH]1 | > 100 µM | – |
| N#Cc1ccc(Nc2ccc(F)c(Cl)c2)c2cc(C(=O)O)[nH]c12 | > 100 µM | – |
| COc1ccc(Nc2ccc(F)c3[nH]c(C(=O)O)cc23)cc1Cl | > 100 µM | – |
| N#Cc1cc(Nc2ccc(F)c3[nH]c(C(=O)O)cc23)ccc1F | > 100 µM | – |
| Cc1cc(Nc2ccc(F)c(Cl)c2)c2cc(C(=O)O)n(C)c2c1 | > 100 µM | – |
| COc1cc(Nc2ccc(F)c(Cl)c2)c2cc(C(=O)O)[nH]c2c1 | > 100 µM | – |
| O=C(O)c1cc2c(Nc3ccc(F)c(F)c3)ccc(F)c2[nH]1 | > 100 µM | – |
| OCc1cc2c(Nc3ccc(F)c(Cl)c3)ccc(F)c2[nH]1 | > 100 µM | – |

| Structure (SMILES) | IC50 [1] | IC50 [2] |
| --- | --- | --- |
| CC(=O)Nc1cc(Nc2ccc(F)c(Cl)c2)c2cc(C(=O)O)sc2c1 | > 100 µM | – |
| COc1cc(Nc2ccc(F)c3[nH]c(C(=O)O)cc23)cc(C(F)(F)F)c1 | > 100 µM | – |
| Cn1c(C(=O)O)cc2c(Nc3ccc(F)c(Cl)c3)ccc(F)c21 | > 100 µM | – |
| O=C(O)c1cc2c(Nc3ccc(F)c(Cl)c3)cc(F)cc2[nH]1 | > 100 µM | – |
| O=C(O)c1cc2c(Nc3ccc(Cl)c(Cl)c3)ccc(F)c2[nH]1 | > 100 µM | – |
| Cc1ccc(Nc2ccc(F)c(Cl)c2)c2cc(C(=O)O)[nH]c12 | > 100 µM | – |
| COc1ccc(C(=O)O)c(Nc2ccc(F)c3[nH]c(C(=O)O)cc23)c1 | > 100 µM | – |
| O=C(O)c1cc2c(NCc3ccc(F)c(Cl)c3)ccc(F)c2[nH]1 | > 100 µM | – |
| O=C(O)c1cc2c(Nc3ccc(F)c(Cl)c3)cccc2[nH]1 | > 100 µM | – |
| O=C(O)c1cc2c(Sc3ccc(F)c(Cl)c3)ccc(F)c2[nH]1 | > 100 µM | – |
| O[C@H](C[C@H]1c2c(F)cccc2-c2cncn21)[C@H]1CC[C@H](O)CC1 [NAVOXIMOD] | – | 0.8 µM |
| O=C(O)c1cc2c(Nc3cccc4[nH]ccc34)ccc(F)c2[nH]1 | > 100 µM | – |
| Fc1ccc(Nc2ccc(F)c3[nH]ccc23)cc1Cl | > 100 µM | – |
| N#Cc1cc2c(Nc3ccc(F)c(Cl)c3)ccc(F)c2[nH]1 | > 100 µM | – |
| Cc1cc2c(Nc3ccc(F)c(Cl)c3)ccc(F)c2[nH]1 | > 100 µM | – |
| O=C(Nc1ccc(F)c(Cl)c1)Nc1ccc(F)c2[nH]c(C(=O)O)cc12 | > 100 µM | – |
| CC(=O)Nc1ccc(Nc2ccc(F)c(Cl)c2)c2cc(C(=O)O)[nH]c12 | > 100 µM | – |
| O=C(Nc1ccc(F)c2[nH]c(C(=O)O)cc12)c1ccc(F)c(Cl)c1 | > 100 µM | – |
| O=C(O)c1cc2c(C(=O)Nc3ccc(F)c(Cl)c3)ccc(F)c2[nH]1 | > 100 µM | – |
| COc1cc(Cl)cc(Nc2ccc(F)c3[nH]c(C(=O)O)cc23)c1 | > 100 µM | – |
| O=C(O)c1cc2c(Nc3ccc(F)c4[nH]ccc34)ccc(F)c2[nH]1 | > 100 µM | – |
